PMC3270411 (Chemistry & biology, 2012)
Blank lines part the entries; values can stand above or below the compound they belong to.

What was measured:
[1] = tested on: c-Jun phosphorylation (phospho Ser73) in A375 cells; assay type: cell-based; details: read-out: p-c-Jun EC50 (nM) A375; A375 cells, anisomycin stimulation, microscopy
[2] = tested on: c-Jun phosphorylation (pSer73) in HeLa cells; test: LanthaScreen TR-FRET c-Jun phosphorylation assay in HeLa cells; assay type: cell-based; details: read-out: p-c-Jun EC50 (nM) Hela; Hela cells, TNF-α stimulation, TR-FRET
Procedure, shortened: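 HeLa cells stably expressing GFP-c-Jun(1–79), 10,000/well in Opti-MEM with 0.5% charcoal/dextran-treated FBS, 25 mM Hepes pH 7.3, no phenol red; overnight. Pretreated 90 min with compound, then 30 min with 5 ng/ml TNF-α. Lysed in buffer containing 2 nM terbium anti-c-Jun pSer73 antibody; 60 min equilibration at room temperature. TR-FRET: excitation 340 nm, ratio Em 520/Em 490.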

MAPK8 (JNK1) = MAPK8 (JNK1) (Homo sapiens, UniProt P45983); test: Z'-lyte JNK1 kinase assay; assay type: biochemical; details: relative to JNK-IN-2
[3] = tested on: c-Jun phosphorylation in HeLa and A375 cells; test: cellular c-Jun phosphorylation, statements for both assay formats; assay type: cell-based; details: tested in parallel in HeLa and A375 formats
JNK1/2/3 [4] = test: Z'-lyte JNK kinase assays, statements for JNK1/2/3 together; assay type: biochemical
JNK1 = JNK1 (Homo sapiens, UniProt P45983); test: intact protein and peptide mass spectrometry of inhibitor-labeled JNK1; assay type: binding; details: recombinant JNK1, 5-fold excess of compound; Cys 116
JNK1/2/3 [5] = test: KinomeScan 400-kinase panel profiling; assay type: binding; details: 10 μM
JNK3 = JNK3 (Homo sapiens, UniProt P53779); test: in vitro covalent binding kinetics with purified JNK3; details: 27 molar excess of compound
Procedure, shortened: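 Purified JNK3 incubated with 1 μM test compound for varying times, then ATP-biotin probe 5 μM for 10 min. Protein denatured with an equal volume of 8 M urea and gel-filtered. Biotinylated protein captured on streptavidin beads for 2 h, washed, boiled 10 min at 95°C, run on SDS-PAGE and immunoblotted for JNK.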

JNK = test: pulse-chase ATP-biotin binding kinetics assay in A375 cells; assay type: cell-based; details: 1μM compound, protection from ATP-biotin labeling
Procedure, shortened: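 A375 cells treated with 1 μM test compound for 1–5 h, then washed three times in PBS. Lysed in NP-40/CHAPS buffer for 30 min at 4°C, cleared, and gel-filtered into HEPES kinase buffer (about 5–15 mg/ml protein). Lysate labelled with 5 μM ATP-biotin probe for 1 h, reduced with DTT, alkylated with iodoacetamide, and pulled down on streptavidin for 2 h. Read-out: SDS-PAGE and JNK immunoblot.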

JNK1, sequence (P45983 26-321 limits assumed): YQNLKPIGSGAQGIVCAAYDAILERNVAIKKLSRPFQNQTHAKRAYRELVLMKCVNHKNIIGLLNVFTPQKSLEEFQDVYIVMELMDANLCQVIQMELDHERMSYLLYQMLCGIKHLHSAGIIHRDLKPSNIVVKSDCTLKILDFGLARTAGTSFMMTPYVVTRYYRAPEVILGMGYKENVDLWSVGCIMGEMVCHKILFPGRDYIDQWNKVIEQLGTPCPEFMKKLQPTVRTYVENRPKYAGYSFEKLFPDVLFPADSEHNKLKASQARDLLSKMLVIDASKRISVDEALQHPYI
MAPK8 (JNK1), sequence (P45983 whole entry): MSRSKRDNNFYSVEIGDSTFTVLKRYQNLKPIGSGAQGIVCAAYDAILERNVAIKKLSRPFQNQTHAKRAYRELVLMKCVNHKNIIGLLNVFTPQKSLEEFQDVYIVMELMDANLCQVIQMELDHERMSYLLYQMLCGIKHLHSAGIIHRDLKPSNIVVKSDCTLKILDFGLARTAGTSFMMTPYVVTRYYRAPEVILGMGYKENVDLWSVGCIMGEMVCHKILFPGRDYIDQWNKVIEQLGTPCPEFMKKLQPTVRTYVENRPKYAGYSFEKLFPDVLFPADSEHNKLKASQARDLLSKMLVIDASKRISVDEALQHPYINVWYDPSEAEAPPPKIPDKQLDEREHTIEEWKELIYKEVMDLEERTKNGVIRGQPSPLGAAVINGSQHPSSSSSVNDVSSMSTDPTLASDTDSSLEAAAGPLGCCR
JNK3, sequence (P53779 whole entry): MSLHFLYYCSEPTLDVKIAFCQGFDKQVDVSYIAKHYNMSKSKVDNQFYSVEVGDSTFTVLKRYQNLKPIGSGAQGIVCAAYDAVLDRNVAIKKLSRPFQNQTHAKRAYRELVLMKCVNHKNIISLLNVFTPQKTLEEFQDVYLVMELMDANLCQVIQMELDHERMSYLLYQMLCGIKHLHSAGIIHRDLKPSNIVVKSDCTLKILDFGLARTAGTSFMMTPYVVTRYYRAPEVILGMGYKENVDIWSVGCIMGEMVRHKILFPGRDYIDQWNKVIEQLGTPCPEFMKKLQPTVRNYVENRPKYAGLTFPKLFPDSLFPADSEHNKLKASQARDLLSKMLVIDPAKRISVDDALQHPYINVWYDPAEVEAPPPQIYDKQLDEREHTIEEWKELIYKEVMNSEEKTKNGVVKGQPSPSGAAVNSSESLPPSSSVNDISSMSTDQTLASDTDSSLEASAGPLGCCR

EC50 [1]: 141 nM
EC50 [2]: 173 nM
SMILES: Cc1ccc(C(=O)Nc2ccc(Nc3nccc(-c4cccnc4)n3)cc2)cc1NC(=O)/C=C/CN(C)C [JNK-IN-10]

fold increase in biochemical IC50 against JNK1 (MAPK8 (JNK1)): 3 fold
SMILES: CN(C)C/C=C/C(=O)NCc1ccc(C(=O)Nc2cccc(Nc3nccc(-c4cccnc4)n3)c2)cc1 [JNK-IN-4]

EC50 [1]: 2400 nM
IC50s for inhibition of c-Jun phosphorylation in both assay formats [3]: micromolar range
EC50 [2]: 2020 nM
SMILES: N#CC(c1ccnc(NCCc2cccnc2)n1)c1nc2ccccc2s1 (stereo not drawn) [AS601245, reference compound]

EC50 [1]: 2400 nM
EC50 [2]: 704 nM
IC50 (JNK1/2/3 [4]; read-out: IC50 for inhibition of JNK kinase activity, Z'-lyte assay format): ~1 µM
covalent modification of JNK1 (mass spectrometry) (JNK1): covalent addition of one molecule
SMILES: CN(C)C/C=C/C(=O)Nc1ccc(C(=O)Nc2cccc(Nc3nccc(-c4cccnc4)n3)c2)cc1 [JNK-IN-2]

SMILES: Cc1ccc(NC(=O)c2ccc(NC(=O)/C=C/CN(C)C)cc2)cc1Nc1nccc(-c2cccnc2)n1 [JNK-IN-1]
binding to JNK1/2/3 in kinase selectivity profiling (JNK1/2/3 [5]): significant binding
IC50 for inhibition of JNK kinase activity (JNK1/2/3 [4]; Z'-lyte assay format): single digit micromolar

IC50s for inhibition of c-Jun phosphorylation in both assay formats [3]: micromolar range
SMILES: Oc1c2ccccc2c2c3c(cccc13)N=N2 [SP-600125]

SMILES: C=CC(=O)Nc1cccc(C(=O)Nc2ccc(Nc3nccc(-c4cccnc4)n3)cc2)c1 [JNK-IN-5]
EC50 [1]: 32 nM
time to completely label JNK3 (JNK3): 45 min
EC50 [2]: 118 nM
fold lower IC50 against JNK1, 2 and 3 (JNK1/2/3 [4]; compared with JNK-IN-2): 500 fold
incubation time required to modify JNK to background levels (JNK): Three
